# Data from ChEMBL document CHEMBL3286113, “New potent antibacterial oxazolidinone (MRX-I) with an improved class safety profile” (J Med Chem, 2014).
# Experiments:
# [1] = Elimination half life in fasted human at 300 mg, po administered as single dose; type: ADME, organism-based; conditions: in vivo, read-out: beta t1/2 (converted)
# Procedure, shortened: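 Healthy volunteers (12; six of each sex) in a three-period Latin-square crossover. Each received single oral doses of 300, 600 and 900 mg under fasting conditions, with a 1-week washout between doses. Parameters from a noncompartmental model.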
# [2] = Elimination half life in human at 900 mg, po administered as single dose at 30 mins post fat meal; type: ADME, organism-based; conditions: in vivo, read-out: beta t1/2 (converted)
# Procedure, shortened: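 Crossover study in 12 subjects (six of each sex). Each got a single oral 900 mg dose either fasted or 30 min after a fat-containing meal.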
# [3] = AUC (0 to 24 hrs) in human at 800 mg, po administered as single dose with meal measured on day 1; type: ADME, organism-based; set-up: dose 800 mg, time < 24 hr, route oral; conditions: plasma
# Procedure, shortened: (§1)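 Randomized, double-blind, placebo-controlled multiple-dose study in 32 healthy subjects (half male, half female). Subjects took 28 oral doses of 600 or 800 mg over 15 days, each with a meal. A single dose was given on days 1 and 15 for full PK, and doses were given Q12h from day 2 to day 14. AUC0−24 was measured on days 1 and 15.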
# [4] = Tmax in human at 800 mg, po administered as single dose with meal measured on day 15; type: ADME, organism-based; conditions: in vivo
# Procedure, shortened: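 Randomized, double-blind, placebo-controlled multiple-dose study in 32 healthy subjects, half male and half female. Dosing was 600 or 800 mg orally with a meal, 28 doses over 15 days. A single dose was given on days 1 and 15 for full PK, with Q12h (BID) dosing on days 2−14.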
# [5] = AUC (0 to 24 hrs) in human at 800 mg, po administered as single dose with meal measured on day 15; type: ADME, organism-based; set-up: dose 800 mg, time < 24 hr, route oral; conditions: plasma; procedure, shortened: as §1
# [6] = test system: Homo sapiens; experiment: Toxicity in human assessed as change in reticulocyte count at 600 to 800 mg, po administered as single dose with meal on day 1 and day 15 followed by bid with meal on day 2 to day 14 measured during compound treatment; type: organism-based; conditions: in vivo
# [7] = test system: Homo sapiens; experiment: Toxicity in human assessed as change in neutrophil count at 600 to 800 mg, po administered as single dose with meal on day 1 and day 15 followed by bid with meal on day 2 to day 14 measured during compound treatment; type: organism-based; conditions: in vivo
# [8] = test system: Rattus norvegicus; experiment: Toxicity in female rat assessed as effect on neutrophil count at 20 mg/kg/day, po bid administered for 4 weeks (reference value: 22.4%); type: organism-based; set-up: route oral; conditions: in vivo, 672 h
# [9] = test system: Rattus norvegicus; experiment: Toxicity in female rat assessed as effect on WBC count at 100 mg/kg/day, po bid administered for 4 weeks (reference value: 3.66 x 10^9/L); type: organism-based; set-up: route oral; conditions: in vivo, 672 h
# [10] = test system: Rattus norvegicus; experiment: Toxicity in female rat assessed as effect on platelet count at 100 mg/kg/day, po bid administered for 4 weeks (reference value: 654.6 x 10^9/L); type: organism-based; set-up: route oral; conditions: in vivo, 672 h
# [11] = test system: Rattus norvegicus; experiment: Toxicity in female rat assessed as effect on neutrophil count at 100 mg/kg/day, po bid administered for 4 weeks (reference value: 22.4%); type: organism-based; set-up: route oral; conditions: in vivo, 672 h
# [12] = test system: Rattus norvegicus; experiment: Toxicity in female rat assessed as effect on lymphocyte count at 200 to 300 mg/kg/day, po bid administered for 4 weeks (reference value: 74.8%); type: organism-based; set-up: route oral; conditions: in vivo, 672 h
# [13] = test system: Rattus norvegicus; experiment: Toxicity in female rat assessed as effect on reticulocyte count at 200 to 300 mg/kg/day, po bid administered for 4 weeks (reference value: 1.48%); type: organism-based; set-up: route oral; conditions: in vivo, 672 h
# [14] = target: MAO-A (Homo sapiens, UniProt P21397); experiment: Ratio of compound IC50 to linezolid IC50 for human recombinant MAO-A by luciferin-based luminescence assay; type: ADME; conditions: read-out: Ratio IC50
# [15] = target: Cytochrome P450 2E1 (Homo sapiens, UniProt P05181); experiment: Inhibition of CYP2E1 (unknown origin); type: ADME
# [16] = Clastogenicity in CHL cells assessed as induction of structural chromosomal aberration at 25 to 200 ug/mL measured over 24 hrs in presence of metabolic activation; type: toxicity, cell-based, Cricetulus griseus; conditions: chinese hamster
# Procedure, shortened: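 Chinese hamster lung cells scored for structural chromosome aberrations with or without metabolic activation. Exposure was 50–400 μg/mL over 6 h, or 25–200 μg/mL over 24 h.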
# [17] = test system: Staphylococcus saprophyticus; experiment: Antibacterial activity against Staphylococcus saprophyticus; type: functional
# [18] = test system: Enterococcus faecalis; experiment: Bacteriostatic activity against vancomycin-sensitive Enterococcus faecalis; type: functional
# [19] = test system: Streptococcus agalactiae; experiment: Antibacterial activity against Streptococcus agalactiae; type: functional
# [20] = test system: Streptococcus pneumoniae; experiment: Antibacterial activity against Streptococcus pneumoniae assessed as time required for growth inhibition; type: functional
# [21] = test system: Staphylococcus aureus; experiment: Antibacterial activity against Staphylococcus aureus measured after 1 serial passage; type: functional
# [22] = test system: Staphylococcus aureus; experiment: Antibacterial activity against Staphylococcus aureus measured after 7 serial passages; type: functional
# [23] = test system: Staphylococcus aureus; experiment: Antibacterial activity against methicillin-resistant Staphylococcus aureus isolate 0605; type: functional
# [24] = test system: Staphylococcus aureus; experiment: Antibacterial activity against methicillin-sensitive Staphylococcus aureus isolate 15; type: functional
# [25] = test system: Enterococcus faecalis; experiment: Antibacterial activity against vancomycin-sensitive Enterococcus faecalis ATCC 29212; type: functional
# [26] = test system: Enterococcus faecalis; experiment: Antibacterial activity against vancomycin-resistant Enterococcus faecalis isolate EFL 4041; type: functional
# [27] = test system: Enterococcus faecalis; experiment: Antibacterial activity against vancomycin-sensitive/high-level gentamycin-resistant Enterococcus faecalis isolate HH22; type: functional; conditions: EnGen0297
# [28] = test system: Streptococcus pyogenes; experiment: Antibacterial activity against Streptococcus pyogenes isolate 556; type: functional
# [29] = test system: Rattus norvegicus; experiment: Acute toxicity in rat administered as single dose; type: organism-based; conditions: in vivo
# [30] = test system: Streptococcus pneumoniae; experiment: Antibacterial activity against penicillin intermediate-sensitive Streptococcus pneumoniae ATCC 49619 clinical isolate in po dosed mouse systemic infection model; type: functional; conditions: ATCC 49619, po
# [31] = test system: Enterococcus faecalis; experiment: Antibacterial activity against vancomycin-resistant Enterococcus faecalis isolate EFL 4041 in po dosed mouse systemic infection model; type: functional; conditions: isolate EFL 4041, po
# [32] = test system: Streptococcus pyogenes; experiment: Antibacterial activity against Streptococcus pyogenes isolate 556 in po dosed mouse systemic infection model; type: functional; conditions: isolate 556, po
# [33] = test system: Staphylococcus aureus; experiment: Antibacterial activity against methicillin-sensitive Staphylococcus aureus ATCC 29213 in mouse thigh infection model assessed as reduction of log10 CFU per thigh at 5 mg/kg, po; type: functional
# Procedure, shortened: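 Mouse thigh infection with S. aureus ATCC29213 (MSSA), 10 animals per dosing group. Oral doses were 5, 10, 20, 40 and 80 mg/kg. The read-out was log CFU per thigh after treatment, and the reduction (ΔLogCFU/thigh) was reported.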
# [34] = test system: Staphylococcus aureus; experiment: Antibacterial activity against methicillin-resistant Staphylococcus aureus isolate 0605 in mouse thigh infection model assessed as reduction of log10 CFU per thigh at 10 mg/kg, po; type: functional
# [35] = Half life in po dosed mouse; type: ADME, organism-based; conditions: in vivo
# [36] = Half life in po dosed dog; type: ADME, organism-based, Canis lupus familiaris; conditions: in vivo
# [37] = Oral bioavailability in dog; type: ADME, organism-based, Canis lupus familiaris; conditions: in vivo
# [38] = Tmax in male rat at 15 mg/kg, po; type: ADME, organism-based; set-up: dose 15 mg/kg, route oral; conditions: in vivo
# Procedure, shortened: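 Male and female rats received single oral doses of 5, 15 or 45 mg/kg, with 5 mg/kg iv as a reference arm. Tmax was read from the plasma concentration–time profile for each gender.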
# [39] = Cmax in male rat at 15 mg/kg, po; type: ADME, organism-based; set-up: dose 15 mg/kg, route oral; conditions: in vivo
# [40] = Cmax in male rat at 45 mg/kg, po; type: ADME, organism-based; set-up: dose 45 mg/kg, route oral; conditions: in vivo
# [41] = Cmax in female rat at 45 mg/kg, po; type: ADME, organism-based; set-up: dose 45 mg/kg, route oral; conditions: in vivo
# [42] = Half life in male rat at 45 mg/kg, po; type: ADME, organism-based; set-up: dose 45 mg/kg, route oral; conditions: in vivo
# Chain of MAO-A (P21397 whole entry): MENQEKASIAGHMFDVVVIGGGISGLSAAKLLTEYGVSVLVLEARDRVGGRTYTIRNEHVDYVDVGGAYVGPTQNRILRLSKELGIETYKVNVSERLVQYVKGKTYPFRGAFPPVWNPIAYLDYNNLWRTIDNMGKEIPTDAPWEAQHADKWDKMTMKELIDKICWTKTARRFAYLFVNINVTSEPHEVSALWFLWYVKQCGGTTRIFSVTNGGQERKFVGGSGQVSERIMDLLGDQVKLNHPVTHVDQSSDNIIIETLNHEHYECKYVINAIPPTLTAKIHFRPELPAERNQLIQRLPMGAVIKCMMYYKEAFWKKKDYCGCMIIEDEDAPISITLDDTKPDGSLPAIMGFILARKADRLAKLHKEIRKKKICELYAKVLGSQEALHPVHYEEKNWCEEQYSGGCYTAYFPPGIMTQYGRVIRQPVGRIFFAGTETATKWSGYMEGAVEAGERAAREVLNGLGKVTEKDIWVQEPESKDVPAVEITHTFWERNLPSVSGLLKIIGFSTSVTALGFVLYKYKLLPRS
# Chain of Cytochrome P450 2E1 (P05181 whole entry): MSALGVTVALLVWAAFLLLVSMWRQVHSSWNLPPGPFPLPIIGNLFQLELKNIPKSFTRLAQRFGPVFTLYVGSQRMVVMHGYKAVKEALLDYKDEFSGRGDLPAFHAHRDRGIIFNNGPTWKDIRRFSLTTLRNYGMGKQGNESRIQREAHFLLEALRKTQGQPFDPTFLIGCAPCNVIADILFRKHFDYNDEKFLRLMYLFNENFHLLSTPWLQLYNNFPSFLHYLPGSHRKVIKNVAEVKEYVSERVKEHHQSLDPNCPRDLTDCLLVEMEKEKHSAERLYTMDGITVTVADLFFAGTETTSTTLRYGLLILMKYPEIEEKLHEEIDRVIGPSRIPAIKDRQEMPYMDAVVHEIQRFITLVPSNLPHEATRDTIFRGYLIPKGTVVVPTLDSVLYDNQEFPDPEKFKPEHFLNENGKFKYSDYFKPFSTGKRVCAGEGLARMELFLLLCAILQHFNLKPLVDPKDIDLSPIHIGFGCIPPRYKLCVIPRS
smiles,measurement,setting,value
O=C1C=CN(c2c(F)cc(N3C[C@H](CNc4ccon4)OC3=O)c(F)c2F)CC1 [CONTEZOLID],half-life,[1],2.18 h
same,half-life,[2],2.7 h
same,AUC(0-t) at 24 h,[3],91800 ng·h/mL
same,Tmax,[4],0.57 h
same,AUC(0-t) at 24 h,[5],90400 ng·h/mL
same,Activity,[6],Non-toxic
same,Activity,[7],Non-toxic
same,Activity,[8],15.4%
same,Activity,[9],3.14 ×10⁹ /L
same,Activity,[10],636.2 ×10⁹ /L
same,Activity,[11],18.4%
same,Activity,[12],71.8%
same,Activity,[13],1.26%
same,selectivity ratio,[14],3
same,IC50,[15],9.6 µM
same,Activity,[16],Non-toxic
same,MIC50,[17],0.5 µg/mL
same,MIC90,[17],1 µg/mL
same,MIC50,[18],1 µg/mL
same,MIC90,[18],1 µg/mL
same,MIC50,[19],1 µg/mL
same,MIC90,[19],1 µg/mL
same,Time,[20],1.8 h
same,MIC,[21],2 µg/mL
same,MIC,[22],2 µg/mL
same,MIC,[23],2 µg/mL
same,MIC,[24],2 µg/mL
same,MIC,[25],1 µg/mL
same,MIC,[26],1 µg/mL
same,MIC,[27],2 µg/mL
same,MIC,[28],1 µg/mL
same,Activity,[29],5000 mg/kg
same,ED50,[30],8.1 mg/kg
same,ED50,[31],6.2 mg/kg
same,ED50,[32],8.9 mg/kg
same,deltalog10CFU,[33],0.95
same,deltalog10CFU,[34],2.47
same,half-life,[35],1 h
same,half-life,[36],3 h
same,bioavailability,[37],37%
same,Tmax,[38],1 h
same,Cmax,[39],10700 ng/mL
same,Cmax,[40],27800 ng/mL
same,Cmax,[41],50000 ng/mL
same,half-life,[42],1.07 h
